Experimental findings from ChEMBL document CHEMBL1154602, “Toward a rational design of multitarget-directed antioxidants: merging memoquin and lipoic acid molecular frameworks” (J Med Chem, 2009) are described below.

Calls of active or inactive are those of the source. The calls are words filed in the database; no cut-off is given here.

Experiment [1] concerns T67. Nature of the experiment: Antioxidant activity in human T67 cells assessed as inhibition of tert-butyl hydroperoxide-induced ROS production at 10 uM after 24 hrs by fluorescence assay in presence of 2.5 uM sulforaphane treated for 24 hrs before compound addition. The format is functional, cell-based. Summed up: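 T67 cells pretreated with 2.5 μM sulforaphane to raise NQO1 activity; ROS formation induced by t-BuOOH; oxidized form tested at 10 μM; significance set at p ≤ 0.05 versus t-BuOOH + sulforaphane-treated cells.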

The nature of experiment [2]: Inhibition of amyloid beta (1 to 42) self-aggregation assessed as amyloid fibril formation at 10 uM by thioflavin-T based fluorometric assay. An outline of the steps:
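Self-induced Aβ(1-42) aggregation at 50 μM, test compound at 10 μM; percent inhibition reported with SEM.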

For experiment [3], the target named is Acetylcholinesterase (Homo sapiens, UniProt P22303). Nature of the experiment: Inhibition of human recombinant AChE by Ellman's method. An outline of the steps: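 Human recombinant AChE. IC50 is the inhibitor concentration that decreases enzyme activity by 50%. Values are the mean of two independent measurements, each run in triplicate, with SEM.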
Sequence of Acetylcholinesterase (P22303 whole entry): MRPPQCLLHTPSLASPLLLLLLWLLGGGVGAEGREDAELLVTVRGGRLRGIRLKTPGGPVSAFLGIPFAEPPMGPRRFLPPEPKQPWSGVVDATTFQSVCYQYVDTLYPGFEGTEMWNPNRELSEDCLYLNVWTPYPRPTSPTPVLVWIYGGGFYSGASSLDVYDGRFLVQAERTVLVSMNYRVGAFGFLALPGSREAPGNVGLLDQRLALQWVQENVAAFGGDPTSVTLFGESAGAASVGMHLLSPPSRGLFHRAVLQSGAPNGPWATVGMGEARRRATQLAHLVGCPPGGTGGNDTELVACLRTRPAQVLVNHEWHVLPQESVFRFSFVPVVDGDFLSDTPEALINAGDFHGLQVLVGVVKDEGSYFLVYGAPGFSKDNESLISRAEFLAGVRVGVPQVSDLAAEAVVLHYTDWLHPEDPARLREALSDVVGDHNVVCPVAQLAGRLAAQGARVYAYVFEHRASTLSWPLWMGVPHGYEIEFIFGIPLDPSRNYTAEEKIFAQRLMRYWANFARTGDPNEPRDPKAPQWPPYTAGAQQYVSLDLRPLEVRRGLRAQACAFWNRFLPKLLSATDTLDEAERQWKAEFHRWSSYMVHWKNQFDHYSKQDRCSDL
In experiment [4] the target is Cholinesterase (Homo sapiens, UniProt P06276). The experiment is described as follows: Inhibition of human recombinant BChE by Ellman's method.
Sequence of Cholinesterase (P06276 whole entry): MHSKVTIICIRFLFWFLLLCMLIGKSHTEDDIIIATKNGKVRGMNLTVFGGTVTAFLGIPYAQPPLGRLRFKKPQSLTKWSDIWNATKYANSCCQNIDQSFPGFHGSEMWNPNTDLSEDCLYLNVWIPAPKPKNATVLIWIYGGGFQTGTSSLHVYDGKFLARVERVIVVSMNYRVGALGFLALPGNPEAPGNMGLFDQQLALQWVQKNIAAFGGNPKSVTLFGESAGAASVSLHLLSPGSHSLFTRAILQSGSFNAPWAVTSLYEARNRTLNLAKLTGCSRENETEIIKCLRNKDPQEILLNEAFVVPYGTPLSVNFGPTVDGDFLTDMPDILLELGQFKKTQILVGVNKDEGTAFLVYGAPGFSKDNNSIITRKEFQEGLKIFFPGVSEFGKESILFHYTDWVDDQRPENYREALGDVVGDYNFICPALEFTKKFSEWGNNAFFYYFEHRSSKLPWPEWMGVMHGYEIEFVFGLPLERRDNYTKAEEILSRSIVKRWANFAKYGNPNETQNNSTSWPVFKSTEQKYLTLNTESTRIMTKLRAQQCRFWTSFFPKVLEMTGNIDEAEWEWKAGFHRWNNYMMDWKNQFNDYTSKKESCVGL
For experiment [5], the species on record is Bos taurus. Nature of the experiment: Antioxidant activity in bovine heart submitochondrial particles assessed as inhibition of antimycin A-induced ROS production at 10 uM by fluorescence assay. The class given is functional. An outline of the steps: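 Submitochondrial particles given NADH; ROS production triggered by antimycin A addition. Quinone (oxidized) form tested at 10 μM.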

In experiment [6] the test system is T67. The experiment is described as follows: Antioxidant activity in human T67 cells assessed as inhibition of tert-butyl hydroperoxide-induced ROS production at 10 uM after 24 hrs by fluorescence assay. The format is functional, cell-based. Summed up:
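T67 cells without sulforaphane pretreatment; ROS formation induced by t-BuOOH; oxidized form tested at 10 μM; significance set at p ≤ 0.05 versus t-BuOOH-treated cells.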

The species named for experiment [7] is Bos taurus. The experiment is described as follows: Antioxidant activity in bovine heart submitochondrial particles assessed as inhibition of antimycin A-induced ROS production at 10 uM pretreated for 30 mins with human NQO1 by fluorescence assay. The class given is functional. Summed up:
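Submitochondrial particles given NADH; ROS production triggered by antimycin A. Compound first reduced by 30 min preincubation with purified human NQO1 using NADH as substrate, reaction then stopped with 10 μM dicumarol; tested at 10 μM.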

Consider `CCN(CCCNC1=CC(=O)C(NCCCNC(=O)CCCCC2CCSS2)=CC1=O)Cc1ccccc1OC` (stereo unspecified), for which the outcome in experiment [1], in experiment [5], in experiment [6] and in experiment [7] was Active. In addition, the inhibition in experiment [2] was determined as 19.2%. For the same compound, the IC50 was determined as 0.19 µM in experiment [3] and 212 µM in experiment [4].

With `CCN(CCCCCCNC1=CC(=O)C(NCCCCCCN(CC)Cc2ccccc2OC)=CC1=O)Cc1ccccc1OC` [MEMOQUIN], the IC50 in experiment [3] was determined as 0.0015 µM.

Consider `CCN(CCCCCCNC1=CC(=O)C(NCCCNC(=O)CCCCC2CCSS2)=CC1=O)Cc1ccccc1OC` (stereo unspecified), for which the outcome in experiment [1], in experiment [5], in experiment [6] and in experiment [7] was Active. The inhibition in experiment [2] turned out to be 34.4%. In addition, the half-maximal inhibitory concentration (IC50) in experiment [3] was found to be 0.15 µM; in experiment [4], 21 µM.

On to `CCN(CCCNC1=CC(=O)C(NCCCCCCNC(=O)CCCCC2CCSS2)=CC1=O)Cc1ccccc1OC` (stereo unspecified), for which the result in experiment [1], in experiment [5], in experiment [6] and in experiment [7] was Active. Besides, in experiment [2], the inhibition is 31.8%. Moreover, the IC50 in experiment [3] is 0.16 µM; in experiment [4] it was 11.1 µM.

Turning to `O=C(CCCCC1CCSS1)NCCCNc1c2c(nc3cc(Cl)ccc13)CCCC2` (stereo unspecified), the outcome in experiment [1] was inactive. Moreover, in experiment [2], the inhibition was less than 10%.

On to `CCN(CCCCCCNC1=CC(=O)C(NCCCCCCNC(=O)CCCCC2CCSS2)=CC1=O)Cc1ccccc1OC` (stereo unspecified), for which the outcome in experiment [1], in experiment [5], in experiment [6] and in experiment [7] was Active. Also, the inhibition in experiment [2] is 45.4%. The IC50 in experiment [3] is 0.1 µM; in experiment [4], 4.99 µM.
